{"data": "Experimental data from different studies", "MAP2K5": "Dual specificity mitogen-activated protein kinase kinase 5 (MAP2K5, Homo sapiens, UniProt Q13163)", "note": "Each line is one published result; the experiments were not run side by side."}
{"Structure (SMILES)": "CO[C@H]1/C=C/O[C@@]2(C)Oc3c(C)c(O)c4c(O)c(c(/C=N/N5CCN(C6CCCC6)CC5)c(O)c4c3C2=O)NC(=O)/C(C)=C\\C=C\\[C@H](C)[C@H](O)[C@@H](C)[C@@H](O)[C@@H](C)[C@H](OC(C)=O)[C@@H]1C", "target": "dppA (Mycobacterium tuberculosis, UniProt I6X811)", "test": "thermal stability", "setting": "100 µM", "measurement": "ΔTm", "value": "> 1.5 °C"}
{"Structure (SMILES)": "CCN(CC)CCCC[C@H](NC(=O)[C@H](CC(C)C)NC(=O)[C@H](C)NC(=O)[C@H](Cc1ccccc1)NC(=O)c1ccc(C(C)(C)C)cc1)C(=O)N[C@@H](CO)C(=O)OC", "target": "Melanocortin receptor 4 (MC4R, Homo sapiens, UniProt P32245)", "test": "ligand displacement, radioligand", "setting": "10 µM", "measurement": "remaining binding", "value": "84%"}
{"Structure (SMILES)": "COc1ncccc1-c1cnn2ccc(N3CCN(C(=O)OC(C)C)CC3)nc12", "target": "Peripheral plasma membrane protein CASK (CASK, Homo sapiens, UniProt O14936)", "test": "binding, competition with immobilised ligand", "setting": "1 µM", "measurement": "remaining binding", "value": "93%"}
{"Structure (SMILES)": "Nc1ncc(-c2nc(N3CCOCC3)nc(N3CCOCC3)n2)c(C(F)F)n1", "target": "MAP2K5", "test": "binding, competition with immobilised ligand", "setting": "10 µM", "measurement": "remaining binding", "value": "39%"}
{"Structure (SMILES)": "CN1CC[C@@]2(C)c3cc(OC(=O)Nc4ccccc4)ccc3N(C)[C@@H]12", "target": "Muscarinic acetylcholine receptor M5 (CHRM5, Homo sapiens, UniProt P08912)", "test": "ligand displacement, radioligand", "setting": "10 µM", "measurement": "inhibition", "value": "6.5%"}
{"Structure (SMILES)": "Cc1nn(C)cc1-c1nc2c(N3CCN(Cc4ccc(Cl)cc4)CC3)c(Cl)cnc2[nH]1", "target": "MAP2K5", "test": "binding, competition with immobilised ligand", "setting": "1 µM", "measurement": "remaining binding", "value": "58%"}
{"Structure (SMILES)": "Sc1ncnc2nc[nH]c12", "target": "Replicase polyprotein 1a, main protease (Severe acute respiratory syndrome-related coronavirus, UniProt P0C6U8)", "test": "enzyme activity, inhibitor", "setting": "200 µM", "measurement": "remaining activity", "value": "49%"}
{"Structure (SMILES)": "C#Cc1n[nH]c2c(-c3cn(C(C)c4ccccn4)c(=O)[nH]c3=O)cc(F)cc12 (centres unmarked)", "target": "Fibroblast growth factor receptor 1 (FGFR1, Homo sapiens, UniProt P11362)", "test": "enzyme activity, inhibitor", "setting": "1 µM", "measurement": "inhibition", "value": "3.8%"}
